Measured values reported in ChEMBL document CHEMBL1146725, “Discovery and SAR of potent, orally available and brain-penetrable 5,6-dihydro-4H-3-thia-1-aza-benzo[e]azulen- and 4,5-dihydro-6-oxa-3-thia-1-aza-benzo[e]azulen derivatives as neuropeptide Y Y5 receptor antagonists” (Bioorg Med Chem Lett, 2004).

Legend:
[1] = biological target: T1, Neuropeptide Y receptor type 5 (Homo sapiens, UniProt Q15761); assay: (§1) In vitro binding affinity against human neuropeptide Y5 receptor
T1 sequence (Q15761 whole entry): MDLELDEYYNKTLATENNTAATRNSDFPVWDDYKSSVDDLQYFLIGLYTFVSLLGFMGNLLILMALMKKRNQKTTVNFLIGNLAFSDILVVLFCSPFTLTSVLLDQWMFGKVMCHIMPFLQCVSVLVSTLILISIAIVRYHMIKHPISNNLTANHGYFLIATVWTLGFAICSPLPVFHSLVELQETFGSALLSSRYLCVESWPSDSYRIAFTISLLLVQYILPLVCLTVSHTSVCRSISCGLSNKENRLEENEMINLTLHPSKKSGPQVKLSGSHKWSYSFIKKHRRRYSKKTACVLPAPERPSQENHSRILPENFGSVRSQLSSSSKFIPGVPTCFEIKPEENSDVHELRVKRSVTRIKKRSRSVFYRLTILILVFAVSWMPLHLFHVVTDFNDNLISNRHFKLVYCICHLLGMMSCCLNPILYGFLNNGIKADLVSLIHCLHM

[2] = Concentration (30 mg/kg, p.o.) in rat hypothalamus after 2 hours; type: ADME, organism-based; conditions: hypothalamus, po
Outline: (§2)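 Male rats (RA238), fasted overnight, given 30 mg/kg by oral gavage (5 mL/kg) in 20% Cremophore EL/water (w/w). Plasma and hypothalamus were sampled at 2 and 6 h post-dose and levels measured by LC-MS. Values are the mean of 3-6 animals per time point, as µg/mL plasma and µg/g hypothalamus.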

[3] = Concentration (30 mg/kg, p.o.) in rat hypothalamus after 6 hours; type: ADME, organism-based; conditions: hypothalamus, po; outline: as §2
[4] = Concentration (30 mg/kg, p.o.) in rat plasma after 6 hours; type: ADME, organism-based; conditions: plasma, po; outline: as §2
[5] = biological target: T1, Neuropeptide Y receptor type 5; assay: In vitro binding affinity against human neuropeptide Y5 receptor measured as Ca+ response
Outline: (§3)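 Reported as IC50 (nM), each value the mean of three separate experiments.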

[6] = Concentration (30 mg/kg, p.o.) in rat plasma after 2 hours; type: ADME, organism-based; conditions: plasma, po; outline: as §2
[7] = biological target: T2, Neuropeptide Y receptor type 5 (Rattus norvegicus, UniProt Q63634); assay: In vitro binding affinity against rat neuropeptide Y5 receptor; outline: as §3
T2 sequence (Q63634 whole entry): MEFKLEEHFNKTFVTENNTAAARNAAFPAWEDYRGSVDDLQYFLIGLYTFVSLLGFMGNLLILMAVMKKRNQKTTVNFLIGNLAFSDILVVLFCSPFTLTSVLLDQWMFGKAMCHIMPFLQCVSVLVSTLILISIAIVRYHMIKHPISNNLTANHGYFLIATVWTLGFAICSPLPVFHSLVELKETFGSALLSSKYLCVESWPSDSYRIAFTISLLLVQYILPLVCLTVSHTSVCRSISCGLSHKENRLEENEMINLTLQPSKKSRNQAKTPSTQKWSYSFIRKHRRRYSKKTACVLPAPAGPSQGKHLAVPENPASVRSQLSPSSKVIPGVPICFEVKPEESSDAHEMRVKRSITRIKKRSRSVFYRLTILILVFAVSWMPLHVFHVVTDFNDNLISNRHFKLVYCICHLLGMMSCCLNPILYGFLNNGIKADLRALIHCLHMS

[8] = biological target: T1, Neuropeptide Y receptor type 5; assay: as §1; outline: as §3; remark: listed apart in the source

| IC50 [1] | Compound | also measured |
| --- | --- | --- |
| 20 nM | O=C(c1ccccc1F)N1CCC(CNc2nc3c(s2)CCCc2ccc(F)cc2-3)CC1 |  |
| 2 nM | COCC(=O)N1CCC(CNc2nc3c(s2)CCCc2ccc(F)cc2-3)CC1 |  |
| 4 nM | CN(C)CC(=O)N1CCC(CNc2nc3c(s2)CCCc2ccc(F)cc2-3)CC1 |  |
| 2 nM | CC(C)C(=O)N1CCC(CNc2nc3c(s2)CCCc2ccc(F)cc2-3)CC1 |  |
| 2 nM | O=C(CN1CCOCC1)N1CCC(CNc2nc3c(s2)CCCc2ccc(F)cc2-3)CC1 |  |
| 2 nM | CC(=O)N1CCC(CNc2nc3c(s2)CCCc2ccc(F)cc2-3)CC1 | concentration at 2 h [2]: 3700 ng/g; concentration at 6 h [3]: 290 ng/g; concentration at 6 h [4]: 70 ng/mL; IC50 [5]: 254 nM; concentration at 2 h [6]: 950 ng/mL |
| 28 nM | CCOCC(=O)N1CCC(CNc2nc3c(s2)CCOc2ccc(F)cc2-3)CC1 |  |
| 2 nM | O=C(C1CC1)N1CCC(CNc2nc3c(s2)CCCc2ccc(F)cc2-3)CC1 |  |
| 7 nM | CCCCC(=O)N1CCC(CNc2nc3c(s2)CCOc2ccc(F)cc2-3)CC1 | concentration at 2 h [2]: 2230 ng/g; concentration at 6 h [3]: 260 ng/g; concentration at 6 h [4]: 70 ng/mL; IC50 [5]: 100 nM; IC50 [7]: 6 nM; concentration at 2 h [6]: 740 ng/mL |
| 15 nM | COCCCNCC(=O)N1CCC(CNc2nc3c(s2)CCCc2ccc(F)cc2-3)CC1 |  |
| 6 nM | O=C(CNCC1CC1)N1CCC(CNc2nc3c(s2)CCCc2ccc(F)cc2-3)CC1 |  |
| 2 nM | COC(=O)N[C@H]1CC[C@H](CNc2nc3c(s2)CCCc2ccc(F)cc2-3)CC1 |  |
| 24 nM | CN1CCN(CC(=O)N2CCC(CNc3nc4c(s3)CCCc3ccc(F)cc3-4)CC2)CC1 |  |

Continued, molecule first:

| Compound | IC50 [1] | also measured |
| --- | --- | --- |
| O=C(N[C@H]1CC[C@H](CNc2nc3c(s2)CCCc2ccc(F)cc2-3)CC1)c1cccs1 | 15 nM |  |
| CC(C)C(=O)N1CCC(CNc2nc3c(s2)CCOc2cc(Cl)c(F)cc2-3)CC1 | 99 nM |  |
| CN(C)S(=O)(=O)NC[C@H]1CC[C@H](Nc2nc3c(s2)CCSc2ccc(F)cc2-3)CC1 | 3 nM |  |
| CC(C)C(=O)N1CCC(CNc2nc3c(s2)CCOc2cc(F)c(F)cc2-3)CC1 | 40 nM |  |
| CC(=O)NC1CCN(CC(=O)Nc2nc3c(s2)CCCc2ccc(F)cc2-3)CC1 | 78 nM |  |
| CN(C)CCCC(=O)N[C@H]1CC[C@H](CNc2nc3c(s2)CCCc2ccc(F)cc2-3)CC1 | 290 nM |  |
| CN(C)C(=O)CCCCNc1nc2c(s1)CCCc1ccc(F)cc1-2 | 25 nM |  |
| Cc1ccc2c(c1)-c1nc(NCC3CCN(C(=O)[C@H]4CCCO4)CC3)sc1CCO2 | 5 nM | concentration at 2 h [2]: 1460 ng/g; concentration at 6 h [3]: 400 ng/g; concentration at 6 h [4]: 260 ng/mL; IC50 [5]: 40 nM; IC50 [7]: 2.9 nM; concentration at 2 h [6]: 870 ng/mL |
| Cc1ccc2c(c1)-c1nc(NCC3CCN(C(=O)C(C)C)CC3)sc1CCO2 | 5 nM | concentration at 2 h [2]: 2420 ng/g; concentration at 6 h [3]: 880 ng/g; concentration at 6 h [4]: 330 ng/mL; IC50 [5]: 61 nM; concentration at 2 h [6]: 840 ng/mL |
| CCCCC(=O)N1CCC(CNc2nc3c(s2)CCOc2ccc(OC)cc2-3)CC1 | 17 nM |  |
| CCCCC(=O)N[C@H]1CC[C@H](CNc2nc3c(s2)CCCc2ccc(F)cc2-3)CC1 | 6 nM |  |
| CN(CC(=O)N1CCC(CNc2nc3c(s2)CCOc2ccc(F)cc2-3)CC1)CC1CC1 |  | IC50 [8]: 18 nM |
| COCCC(=O)N1CCC(CNc2nc3c(s2)CCOc2ccc(F)cc2-3)CC1 |  | IC50 [8]: 22 nM |
| CCCCC(=O)N1CCC(CNc2nc3c(s2)CCOc2cc(F)c(F)cc2-3)CC1 | 38 nM |  |
| Cc1ccc2c(c1)-c1nc(NCC3CCN(C(=O)c4ccccn4)CC3)sc1CCO2 | 25 nM |  |
| CC(=O)C1(c2ccccc2)CCC(CC(=O)Nc2nc3c(s2)CCCc2ccc(F)cc2-3)CC1 (centres undefined) | 15 nM |  |
| O=C1CCCN1[C@H]1CC[C@H](CNc2nc3c(s2)CCCc2ccc(F)cc2-3)CC1 | 5 nM |  |
| CCCCC(=O)N1CCC(CNc2nc3c(s2)CCOc2cc(F)c(Cl)cc2-3)CC1 | 20 nM |  |
| O=C([C@@H]1CCCO1)N1CCC(CNc2nc3c(s2)CCOc2ccc(F)cc2-3)CC1 |  | concentration at 2 h [2]: 5480 ng/g; concentration at 6 h [3]: 640 ng/g; concentration at 6 h [4]: 140 ng/mL; concentration at 2 h [6]: 930 ng/mL; IC50 [8]: 19 nM |
| Fc1ccc(-c2csc(Nc3ccccc3)n2)cc1 | 1600 nM |  |
